Experimental data pooled from the literature.
Each line is one published result; the experiments were not run side by side.
Target: Sodium-dependent noradrenaline transporter (SLC6A2, Homo sapiens, UniProt P23975)

Nc1ccc(-c2ccncc2)cc1NC(=O)N1CCCC1 — inhibition (cell-free assay; 10 µM): 15%
CN1CCN(CCCOc2ccc(=O)n(-c3ccc(Cl)c(Cl)c3)n2)CC1 — inhibition (ligand displacement; 1 µM): 14.4%
Clc1ccc(C(c2ccccc2)c2nnnn2CCCCN2CCC(CCc3ccccc3)CC2)cc1 (stereo not drawn) — inhibition (transporter uptake, inhibitor; HEK293; 1 µM): 72.4%
Ic1cccc2cnccc12 — inhibition (ligand displacement, radioligand; 10 µM): 44%
O[C@@H]1[C@H](O)[C@@H]2C[C@@H]2[C@H]1n1cnc2c(NCCc3ccccc3)nc(C#Cc3ccccc3Cl)nc21 — inhibition (ligand displacement, radioligand; 10 µM): 24%
c1ccc(CCCC2CCN(CCCCn3nnnc3C(c3ccccc3)c3ccccc3)CC2)cc1 — inhibition (transporter uptake, inhibitor; HEK293; 1 µM): 73.9%
O[C@@H]1[C@H](O)[C@@H]2C[C@@H]2[C@H]1n1cnc2c(NCc3cccc(Cl)c3)ncnc21 — inhibition (ligand displacement, radioligand; 10 µM): 35%
Clc1ccc(C(c2ccc(Cl)cc2)c2nnnn2CCCN2CCC(Cc3ccccc3)CC2)cc1 — inhibition (transporter uptake, inhibitor; HEK293; 1 µM): 8.36%
O=C1N=C(N2CCCCN2)S/C1=C\c1ccc(F)cc1O — inhibition (ligand displacement, radioligand; 10 µM): < 10%
O=C(c1ccc(Cl)cc1)N(Cc1ccccc1)C1CCCCC1 — inhibition (cell-free assay; 10 µM): 14.9%
CCCNc1nc2ccccc2n1Cc1ccc(Cl)cc1 — inhibition (ligand displacement; 10 µM): 21.9%
CCN(CC)c1ccc(C2Nc3ccc(C(=O)c4ccccc4)cc3NC3=C2C(=O)CC(C)(C)C3)cc1 (stereo not drawn) — inhibition (ligand displacement, radioligand; 10 µM): 51%
